Assay results from ChEMBL document CHEMBL3616416, “Imidazolidine-4-one derivatives in the search for novel chemosensitizers of Staphylococcus aureus MRSA: synthesis, biological evaluation and molecular modeling studies” (Eur J Med Chem, 2015).
Values after ≈ are worked out from the molar mass of the structure shown. Active and inactive are the calls of the source. The calls are words filed in the database; no cut-off is given here.

Columns and labels:
[1] = system: Staphylococcus aureus; assay: Resistance index, ratio of MIC for methicillin-resistant Staphylococcus aureus HEMSA to MIC for Staphylococcus aureus ATCC 25923; type: functional
[2] = system: Staphylococcus aureus; assay: Antimicrobial activity against Staphylococcus aureus ATCC 25923 incubated for 20 hrs in presence of sulbactam by serial dilution broth microplate method; type: functional; details: ATCC 25923, 20 h
[3] = system: Staphylococcus aureus; assay: Antimicrobial activity against methicillin-resistant Staphylococcus aureus HEMSA incubated for 20 hrs in presence of sulbactam by serial dilution broth microplate method; type: functional
In short: (§1)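 Broth microdilution MIC per CLSI in Mueller-Hinton broth against clinical isolate MRSA HEMSA 5. Bacterial suspension adjusted to OD 0.5, diluted 1:100 and added to serial two-fold dilutions of test agent. Ampicillin/sulbactam used at 2:1 ratio. Growth read after 20 h at 37 °C.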

[4] = molecular target: T1, Methicillin resistance mecR1 protein (Staphylococcus aureus) (UniProt P0A0B1); assay: Inhibition of MecR1 in methicillin-resistant Staphylococcus aureus HEMSA assessed as reduction in neomycin MIC at 0.0078 mM incubated for 20 hrs by serial dilution broth microplate method
T1 sequence (whole entry): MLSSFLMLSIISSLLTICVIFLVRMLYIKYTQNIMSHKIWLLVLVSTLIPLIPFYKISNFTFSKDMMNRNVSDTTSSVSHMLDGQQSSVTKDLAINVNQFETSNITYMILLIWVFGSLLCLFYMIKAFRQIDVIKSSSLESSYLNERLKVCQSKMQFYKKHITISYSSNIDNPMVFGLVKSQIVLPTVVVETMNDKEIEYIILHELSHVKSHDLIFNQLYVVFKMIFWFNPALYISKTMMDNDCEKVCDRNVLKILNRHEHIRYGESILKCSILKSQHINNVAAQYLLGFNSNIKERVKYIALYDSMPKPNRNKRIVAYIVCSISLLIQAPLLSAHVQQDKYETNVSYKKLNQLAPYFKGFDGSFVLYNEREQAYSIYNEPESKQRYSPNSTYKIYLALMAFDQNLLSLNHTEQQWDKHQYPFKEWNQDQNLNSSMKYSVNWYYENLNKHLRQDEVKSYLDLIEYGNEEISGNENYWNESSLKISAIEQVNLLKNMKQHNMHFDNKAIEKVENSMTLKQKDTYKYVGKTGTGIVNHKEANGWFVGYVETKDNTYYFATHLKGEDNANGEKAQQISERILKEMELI
In short: (§2)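 Chemosensitization in MRSA HEMSA 5 measured by CLSI broth microdilution in Mueller-Hinton broth. Serial two-fold dilutions of antibiotic (oxacillin, cloxacillin, ampicillin/sulbactam 2:1, ciprofloxacin or neomycin) combined with compound at fixed concentration not exceeding ¼ of its own MIC. Inoculum OD 0.5 diluted 1:100. Read after 20 h at 37 °C. Result given as fold reduction of antibiotic MIC.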

[5] = molecular target: T1, Methicillin resistance mecR1 protein (Staphylococcus aureus); assay: Inhibition of MecR1 in methicillin-resistant Staphylococcus aureus HEMSA assessed as reduction in ampicillin and sulbactam MIC at 0.0078 mM incubated for 20 hrs by serial dilution broth microplate method; in short: as §2
[6] = system: Staphylococcus aureus; assay: Antimicrobial activity against Staphylococcus aureus ATCC 25923 incubated for 20 hrs by serial dilution broth microplate method; type: functional; details: ATCC 25923, 20 h
In short: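 Broth dilution per CLSI in Mueller-Hinton broth, serial two-fold dilutions; compounds alone against reference strain, inoculum from suspension at OD 0.5 diluted 1:100; read after 20 h at 37 °C. MIC taken as lowest concentration inhibiting growth.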

[7] = system: Staphylococcus aureus; assay: Potentiation of ciprofloxacin -induced antibacterial activity against Staphylococcus aureus ATCC 25923 assessed as reduction in […] MIC incubated for 20 hrs by serial dilution broth microplate method; type: functional, organism-based
[8] = system: Staphylococcus aureus; assay: Potentiation of […] antibacterial activity against Staphylococcus aureus ATCC 25923 assessed as reduction in ampicillin and sulbactam MIC MIC incubated for 20 hrs by serial dilution broth microplate method; type: functional, organism-based
[9] = system: Staphylococcus aureus; assay: Potentiation of neomycin-induced antibacterial activity against Staphylococcus aureus ATCC 25923 assessed as reduction in […] MIC incubated for 20 hrs by serial dilution broth microplate method; type: functional, organism-based
[10] = system: Staphylococcus aureus; assay: Antimicrobial activity against methicillin-resistant Staphylococcus aureus HEMSA incubated for 20 hrs by serial dilution broth microplate method; type: functional; in short: as §1
[11] = system: Staphylococcus aureus; assay: Potentiation of oxacillin-induced antibacterial activity against Staphylococcus aureus ATCC 25923 assessed as reduction in oxacillin MIC at 0.0039 mM incubated for 20 hrs by serial dilution broth microplate method; type: functional
[12] = molecular target: T1, Methicillin resistance mecR1 protein (Staphylococcus aureus); assay: Inhibition of MecR1 in methicillin-resistant Staphylococcus aureus HEMSA assessed as reduction in cloxacillin MIC at 0.0078 mM incubated for 20 hrs by serial dilution broth microplate method; in short: as §2
[13] = system: Staphylococcus aureus; assay: Potentiation of […] antibacterial activity against Staphylococcus aureus ATCC 25923 assessed as reduction in cloxacillin MIC incubated for 20 hrs by serial dilution broth microplate method; type: functional, organism-based
[14] = molecular target: T1, Methicillin resistance mecR1 protein (Staphylococcus aureus); assay: Inhibition of MecR1 in methicillin-resistant Staphylococcus aureus HEMSA assessed as reduction in oxacillin A MIC at 0.0078 mM incubated for 20 hrs by serial dilution broth microplate method; in short: as §2
[15] = molecular target: T1, Methicillin resistance mecR1 protein (Staphylococcus aureus); assay: Inhibition of MecR1 in methicillin-resistant Staphylococcus aureus HEMSA assessed as reduction in ciprofloxacin MIC at 0.0078 mM incubated for 20 hrs by serial dilution broth microplate method; in short: as §2
[16] = molecular target: T1, Methicillin resistance mecR1 protein (Staphylococcus aureus); assay: Inhibition of MecR1 in methicillin-resistant Staphylococcus aureus HEMSA assessed as reduction in cloxacillin MIC at 0.125 mM incubated for 20 hrs by serial dilution broth microplate method; in short: as §2
[17] = system: Staphylococcus aureus; assay: Potentiation of oxacillin-induced antibacterial activity against Staphylococcus aureus ATCC 25923 assessed as reduction in oxacillin MIC at 0.125 mM incubated for 20 hrs by serial dilution broth microplate method; type: functional
[18] = molecular target: T1, Methicillin resistance mecR1 protein (Staphylococcus aureus); assay: Inhibition of MecR1 in methicillin-resistant Staphylococcus aureus HEMSA assessed as reduction in ciprofloxacin MIC at 0.125 mM incubated for 20 hrs by serial dilution broth microplate method; in short: as §2
[19] = Toxicity against HEK293 cells assessed as cell viability at 0.125 mM incubated for 48 hrs by EZ4U colorimetric assay; type: cell-based; details: human, read-out: Activity
In short: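 HEK-293 cells in DMEM with 10% FBS, penicillin/streptomycin, 37 °C, 5% CO2; seeded 1.5×10^4 cells/well, 24 h to 60% confluence; compound 0.01–250 µM for 48 h; EZ4U tetrazolium reagent 5 h, absorbance at 492 nm; doxorubicin positive control (0.005–100 µM); four repetitions.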

[20] = molecular target: T1, Methicillin resistance mecR1 protein (Staphylococcus aureus); assay: Inhibition of MecR1 in methicillin-resistant Staphylococcus aureus HEMSA assessed as reduction in neomycin MIC at 0.125 mM incubated for 20 hrs by serial dilution broth microplate method
[21] = molecular target: T1, Methicillin resistance mecR1 protein (Staphylococcus aureus); assay: Inhibition of MecR1 in methicillin-resistant Staphylococcus aureus HEMSA assessed as reduction in oxacillin A MIC at 0.125 mM incubated for 20 hrs by serial dilution broth microplate method; in short: as §2
[22] = molecular target: T1, Methicillin resistance mecR1 protein (Staphylococcus aureus); assay: Inhibition of MecR1 in methicillin-resistant Staphylococcus aureus HEMSA assessed as reduction in ampicillin and sulbactam MIC at 0.125 mM incubated for 20 hrs by serial dilution broth microplate method; in short: as §2

Q: What does the source list for `CC1(C)S[C@@H]2[C@H](NC(=O)[C@H](N)c3ccccc3)C(=O)N2[C@H]1C(=O)O` [AMPICILLIN]?
A: Ratio [1]: 370; MIC [2]: 0.54 µM; MIC [3]: 200 µM

Q: With `O=C1NC(N2CCNCC2)=N/C1=C\c1ccc2c(c1)Cc1ccccc1-2` as the compound, how does the inhibition [4] read?
A: The inhibition was “inactive”.

Q: And the inhibition [5]?
A: Its inhibition is “inactive”.

Q: And the MIC [6]?
A: The MIC was 15.6 µM (≈ 5.37 µg/mL).

Q: And the Ratio [1]?
A: Its Ratio is 2.

Q: What about the Activity [7] of the same compound?
A: Its Activity is “inactive”.

Q: What about the Activity [8] of the same compound?
A: The Activity was “inactive”.

Q: And the Activity [9]?
A: Its Activity is “inactive”.

Q: And the MIC [10]?
A: The MIC was 31.3 µM (≈ 10.8 µg/mL).

Q: What about the “fold change (FC)” value [11] of the same compound?
A: Its value is 2.

Q: And the fold change (FC) [12]?
A: Its fold change (FC) is 8.

Q: And the Activity [13]?
A: The Activity was “inactive”.

Q: And the inhibition [14]?
A: The inhibition was “inactive”.

Q: And the inhibition [15]?
A: Its inhibition is “inactive”.

Q: Which MIC [6] does the source give for `O=C1NC(N2CCNCC2)=N/C1=C\c1c2ccccc2cc2ccccc12` here?
A: The MIC was 500 µM (≈ 178 µg/mL).

Q: And the Ratio [1]?
A: The Ratio was 1.

Q: What about the fold change (FC) [16] of the same compound?
A: The fold change (FC) was 8.

Q: And the “fold change (FC)” value [17]?
A: Its value is 2.

Q: What about the Activity [7] of the same compound?
A: Its Activity is “inactive”.

Q: And the Activity [8]?
A: The Activity was “inactive”.

Q: And the Activity [9]?
A: The Activity was “inactive”.

Q: What about the inhibition [18] of the same compound?
A: Its inhibition is “inactive”.

Q: What about the viability at 48 h, 125 µM [19] of the same compound?
A: The viability at 48 h, 125 µM was 91%.

Q: And the MIC [10]?
A: Its MIC is 500 µM (≈ 178 µg/mL).

Q: And the inhibition [20]?
A: The inhibition was “inactive”.

Q: And the fold change (FC) [21]?
A: The fold change (FC) was 64.

Q: And the inhibition [22]?
A: Its inhibition is “inactive”.

Q: And the Activity [13]?
A: The Activity was “inactive”.
